Data set [1] has as its target T1, Nuclear receptor subfamily 1 group I member 2 (Homo sapiens, UniProt O75469).
T1 sequence (O75469 whole entry): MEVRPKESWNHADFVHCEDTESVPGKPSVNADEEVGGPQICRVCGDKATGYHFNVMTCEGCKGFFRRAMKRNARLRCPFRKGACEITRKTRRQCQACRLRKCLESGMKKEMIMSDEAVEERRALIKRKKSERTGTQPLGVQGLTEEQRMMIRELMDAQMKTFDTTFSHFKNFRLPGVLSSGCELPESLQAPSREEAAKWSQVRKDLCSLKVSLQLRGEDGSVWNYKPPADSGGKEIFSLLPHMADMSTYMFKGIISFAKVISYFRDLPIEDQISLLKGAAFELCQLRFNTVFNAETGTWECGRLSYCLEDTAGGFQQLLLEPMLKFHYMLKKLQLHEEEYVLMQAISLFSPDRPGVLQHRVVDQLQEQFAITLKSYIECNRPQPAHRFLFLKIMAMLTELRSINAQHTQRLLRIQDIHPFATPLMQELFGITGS
Nature of the data set: Agonist activity at PXR in human primary hepatocytes assessed as upregulation of MDR/ABCB1 mRNA expression at 10 uM after 24 hrs by qRT-PCR method. Format: cell-based, Hepatocyte.

Data set [2] deals with T2, Vitamin D3 receptor (Homo sapiens) (UniProt P11473).
T2 sequence (whole entry): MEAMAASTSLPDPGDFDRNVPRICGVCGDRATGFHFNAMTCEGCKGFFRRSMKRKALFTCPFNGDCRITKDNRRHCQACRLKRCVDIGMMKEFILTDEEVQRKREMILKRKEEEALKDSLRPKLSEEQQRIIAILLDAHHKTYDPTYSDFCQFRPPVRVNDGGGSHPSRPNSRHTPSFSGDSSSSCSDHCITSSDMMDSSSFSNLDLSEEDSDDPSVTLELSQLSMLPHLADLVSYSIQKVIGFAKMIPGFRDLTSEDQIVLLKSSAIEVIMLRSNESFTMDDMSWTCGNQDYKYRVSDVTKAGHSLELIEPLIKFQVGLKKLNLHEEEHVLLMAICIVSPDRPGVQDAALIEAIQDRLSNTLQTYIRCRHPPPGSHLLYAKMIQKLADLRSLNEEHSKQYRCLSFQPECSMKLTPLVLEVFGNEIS
Nature of the data set: Agonist activity at VDR in human primary hepatocytes assessed as upregulation of MDR/ABCB1 mRNA expression at 10 uM after 24 hrs by qRT-PCR method. It is filed as cell-based. The following applies: Hepatocyte.

The target of data set [3] is T3, AHR (Homo sapiens, UniProt P35869).
T3 sequence (P35869 whole entry): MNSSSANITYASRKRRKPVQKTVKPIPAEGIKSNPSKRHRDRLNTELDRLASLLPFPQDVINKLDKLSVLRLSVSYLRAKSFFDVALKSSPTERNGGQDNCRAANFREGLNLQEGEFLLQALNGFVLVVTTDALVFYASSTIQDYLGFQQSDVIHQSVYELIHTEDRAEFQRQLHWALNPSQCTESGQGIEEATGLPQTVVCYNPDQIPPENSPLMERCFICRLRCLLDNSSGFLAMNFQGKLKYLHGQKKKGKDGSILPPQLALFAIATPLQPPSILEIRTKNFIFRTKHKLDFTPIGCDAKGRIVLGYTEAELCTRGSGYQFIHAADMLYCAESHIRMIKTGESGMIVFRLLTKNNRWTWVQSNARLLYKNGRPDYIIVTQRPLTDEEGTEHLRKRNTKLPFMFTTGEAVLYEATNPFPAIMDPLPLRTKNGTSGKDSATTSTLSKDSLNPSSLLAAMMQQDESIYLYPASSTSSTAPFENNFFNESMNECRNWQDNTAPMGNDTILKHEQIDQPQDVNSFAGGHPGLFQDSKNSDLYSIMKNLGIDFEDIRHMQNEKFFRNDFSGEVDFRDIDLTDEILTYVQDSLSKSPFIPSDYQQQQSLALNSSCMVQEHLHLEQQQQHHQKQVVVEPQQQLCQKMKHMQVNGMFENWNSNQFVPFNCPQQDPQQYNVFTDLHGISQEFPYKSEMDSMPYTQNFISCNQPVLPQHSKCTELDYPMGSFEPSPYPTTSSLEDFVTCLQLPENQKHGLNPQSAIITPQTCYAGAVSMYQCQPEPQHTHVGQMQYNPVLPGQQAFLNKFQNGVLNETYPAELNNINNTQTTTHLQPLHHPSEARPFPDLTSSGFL
Nature of the data set: (§1) Agonist activity at AHR expressed in human HepG2 cells after 24 hrs by pXRE-luciferase reporter gene assay. Particulars: human, HepG2 cells expressing AHR; read-out: Imax. It is filed as cell-based.

Data set [4] concerns the target T4, Aryl hydrocarbon receptor (Homo sapiens, UniProt P35869).
T4 sequence (P35869 whole entry): T3 sequence (P35869 whole entry)
The data set is described as §1. Format: cell-based.

For data set [5], the target named is T5, Nuclear receptor subfamily 1 group I member 3 (Homo sapiens, UniProt Q14994).
T5 sequence (Q14994 whole entry): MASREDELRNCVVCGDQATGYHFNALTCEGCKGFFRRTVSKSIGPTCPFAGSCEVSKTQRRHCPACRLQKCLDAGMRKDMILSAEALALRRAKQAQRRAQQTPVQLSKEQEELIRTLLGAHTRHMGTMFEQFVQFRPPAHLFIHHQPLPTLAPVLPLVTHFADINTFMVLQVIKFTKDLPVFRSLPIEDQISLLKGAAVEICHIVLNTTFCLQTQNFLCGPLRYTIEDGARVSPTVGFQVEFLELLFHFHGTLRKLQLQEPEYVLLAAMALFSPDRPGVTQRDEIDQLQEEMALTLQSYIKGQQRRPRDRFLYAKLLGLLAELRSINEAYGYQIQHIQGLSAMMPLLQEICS
Nature of the data set: Agonist activity at CAR expressed in human HepG2 cells after 24 hrs by CYP3A4-luciferase reporter gene assay. Particulars: hepg2, 24 h. It is filed as cell-based. The procedure, abridged: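 HepG2 cells co-transfected with CYP3A4-luc, wild-type CAR vector and pRL-TK; 24 h stabilization, then compound or DMSO (0.1%, v/v) for 24 h, with parallel androstenol (5 µM) treatment to suppress basal activity. Dual firefly/Renilla luciferase read; fold induction over vehicle (set to 1), means of three independent experiments.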

The target of data set [6] is T5, Nuclear receptor subfamily 1 group I member 3. Nature of the data set: Agonist activity at human GAL4-fused CAR LBD (108 to 348 residues) expressed in human HepG2 cells assessed as receptor binding to SRC1-VP16 fusion protein at 5 to 20 uM after 24 hrs by luciferase reporter gene assay. Format: cell-based. The following applies: hepg2, 24 h.
Data set [7] deals with T2, Vitamin D3 receptor (Homo sapiens). Nature of the data set: Agonist activity at VDR in human primary hepatocytes assessed as upregulation of CYP2C9 mRNA expression at 10 uM after 24 hrs by qRT-PCR method. Format: cell-based. The following applies: Hepatocyte.
Data set [8] concerns HepG2. Nature of the data set: Cytotoxicity against human HepG2 cells assessed as cell viability after 24 hrs by MTS assay. It is filed as cell-based. Particulars: hepg2, 24 h.

Calls of active or inactive are those of the source. The calls are words filed in the database; no cut-off is given here.

Turning to `COc1cccc(-c2nc3ccccc3c(=S)[nH]2)c1`, the Activity result in data set [1] was “Active”; in data set [5], “Dose-dependent effect”; in data set [6], “Active”; in data set [8], “Non-toxic”. Moreover, the outcome in data set [2] and in data set [7] was Active. In addition, the Emax at 24 h in data set [3] stood at 266%. The compound further showed an EC50 in data set [4] of 630 nM.
Turning to `COc1cccc(-c2nc(SC)c3ccccc3n2)c1`, the Activity result in data set [1] is recorded as “Active”; in data set [5] it was “Dose-dependent effect”; in data set [6] it was “Active”; in data set [8] it was “Non-toxic”. Moreover, the outcome in data set [2] and in data set [7] was Active. Also, the Emax at 24 h in data set [3] is 219%. In addition, a half-maximal response in data set [4] (EC50) required 2300 nM.
With `COc1cccc(-c2nc(OC)c3ccccc3n2)c1`, the Activity entry in data set [1] was “Active”; in data set [5] it was “Dose-dependent effect”; in data set [6] it was “Active”; in data set [8], “Non-toxic”. Moreover, the result in data set [2] and in data set [7] was Active. Further, the Emax at 24 h in data set [3] stood at 290%. The compound further had an EC50 in data set [4] of 7300 nM.
